Source: PubChem BioAssay
The list is not random: actives were taken first. Their share in the collection is about 3.5%.
RGS4 act – RGS4 potentiation or activation; HEK293 M3R/inducible RGS4, carbachol calcium flux Fluo4; hits give low values; B-score at 10 µM; 310,000 compounds, 0.92% hits;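 active = B-score of the integrated calcium signal more than 4 SD below the library mean, with starting fluorescence not abnormally high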;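 also: negative B-score means reduced calcium response which marks RGS4 activation or potentiation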
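Assay system: Inducible-RGS4 HEK293 cells carrying M3 receptor | Schedule: Compound preincubation 20 min at room temperature before agonist | Signal: Kinetic calcium fluorescence imaging with Fluo4-AM dye, 2 µM | Read-out basis: B score from integrated fluorescence ratio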
MrgX1 antag – human MrgX1 receptor antagonism, primary screen; Q96LB2; MRGX1-HEK293 calcium flux, Fluo-4, BAM8-22 antagonism; hits give low values; B-score at 10 µM; 310,000 compounds, 1.3% hits; AID 588676;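 active = calcium-response B-score plate-corrected more than 3 library SD below zero, starting fluorescence within 5 deviations, no agonist response on first addition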;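 also: peak minus trough fluorescence over baseline after final BAM8-22 challenge near maximal dose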
Target sequence (Q96LB2 whole entry, looked up): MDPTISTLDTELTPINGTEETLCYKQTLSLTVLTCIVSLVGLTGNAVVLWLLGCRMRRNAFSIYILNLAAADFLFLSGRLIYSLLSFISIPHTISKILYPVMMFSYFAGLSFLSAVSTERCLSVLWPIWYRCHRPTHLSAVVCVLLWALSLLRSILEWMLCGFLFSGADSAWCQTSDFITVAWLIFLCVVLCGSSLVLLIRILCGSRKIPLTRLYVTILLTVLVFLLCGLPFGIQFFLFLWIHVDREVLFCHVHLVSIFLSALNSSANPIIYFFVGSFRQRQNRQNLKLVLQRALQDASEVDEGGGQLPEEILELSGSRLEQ
MrgX1 allo act – allosterically activates human MrgX1 receptor signaling; Q96LB2; MrgX1-HEK293, Fluo-4 calcium flux, FDSS; hits give high values; B-score at 10 µM; 310,000 compounds, 0.63% hits; AID 588675;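 active = plate-corrected calcium response at least 3 library SD above typical, normal starting fluorescence, not activating the receptor alone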;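 also: compound read alongside a low EC10 to EC30 dose of BAM8-22 agonist; peak minus trough fluorescence over baseline measured at the second addition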
MrgX1 agonist – human MrgX1 receptor agonism, primary screen; 310,000 compounds, 0.44% hits; B-score at 10 µM; MrgX1-HEK293 cells, Fluo-4 calcium fluorescence, agonist mode; hits give high values; Q96LB2;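 active = calcium response B-score plate-corrected fluorescence ratio at least 3 library SD, with starting fluorescence B-score inside 5 SD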
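System – MrgX1-expressing HEK293 cells · Incubation – cells plated overnight, dye loaded 0.5 h 37 °C, 0.5 h room temperature · Technique – kinetic Fluo-4 NW fluorescence of intracellular calcium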
RGS4 block – inhibitors of human RGS4. B-score at 10 µM. P49798. 310,000 compounds, 0.45% hits. HEK293 M3R/RGS4 inducible, Fluo-4 calcium flux; hits give high values; triggered by carbachol at its EC20;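 active = B-score, a plate-corrected calcium signal, over three deviations above library mean, with baseline fluorescence within five deviations of library mean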;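 also: RGS4 expression induced by doxycycline in cells with stable M3 receptor; B-score is computed from the integrated fluorescence ratio over baseline after carbachol; higher B-score means a larger calcium signal and so more RGS4 inhibition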
Target sequence (P49798 whole entry, looked up): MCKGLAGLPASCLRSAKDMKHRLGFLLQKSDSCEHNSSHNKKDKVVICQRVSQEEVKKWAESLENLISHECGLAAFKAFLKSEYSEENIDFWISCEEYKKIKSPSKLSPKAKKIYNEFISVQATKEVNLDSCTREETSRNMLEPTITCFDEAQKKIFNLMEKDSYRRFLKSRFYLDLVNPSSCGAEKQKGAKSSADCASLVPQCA
The depositor's hits bear a star; i = inactive; x = not tested or not shown.

SMILES	RGS4 act	MrgX1 antag	MrgX1 allo act	MrgX1 agonist	RGS4 block
COc1ccc(-c2c[n+]3c(n2-c2ccccc2)CCCCC3)cc1	-8.3*	i	i	i	i
Cc1nonc1C(=O)N/N=C/c1cc2c(cc1Br)OCO2	i	-5*	i	i	i
CCCCCCCCCCCCN1[C@@H](CC(=O)O)c2cc(F)ccc2S1(=O)=O	-7.7*	i	i	i	i
CCC(=O)N1CCN(c2ccccc2NC(=O)COc2ccc(C(C)C)cc2)CC1	i	i	i	i	i
CCOc1ccc(CN2CCN(CC3CC3)CC2CCO)cc1 (stereo not given)	i	i	i	i	i
O=C(CCCCCN1C(=O)[C@@H]2Cc3ccccc3CN2C1=O)Nc1cccc(F)c1	-7.5*	i	i	i	i
Cc1cccc(NC(=O)C(=O)NCCc2c[nH]c3ccccc23)c1C	i	i	i	i	i
Cc1c(NC(=S)NC(=O)c2sc3ccccc3c2Cl)cccc1C(=O)O	i	i	i	i	i
CC(C)n1nnnc1-c1ccc(Cl)cc1	i	i	i	i	i
Cc1ccc(C(=O)CCC(=O)Nc2ccccc2F)cc1	i	i	i	i	i
COc1ccc(C(=O)COC(=O)CCNS(=O)(=O)c2ccccc2)cc1Br	i	-5.6*	i	i	i
Nc1c(C(=O)OCC2CCCO2)c2nc3ccccc3nc2n1C1CCCC1 (stereo not given)	i	i	i	i	i
Cc1cc(Cl)ccc1OCC(=O)NN1C(=O)C2C3C=CC(C3)C2C1=O (stereo not given)	i	-6.1*	i	i	i
CCC(Cc1ccccc1)NC(=O)C1=C(C)C(=O)OC12CCC(C)CC2 (stereo not given)	i	i	i	i	i
COCOc1ccc(-c2oc3c(C/C=C(\C)CCC=C(C)C)ccc(O)c3c(=O)c2OCOC)c(OCOC)c1	i	-6.9*	i	i	i
C#CCSc1ncc(-c2ccccc2)cn1	i	-7.5*	i	i	i
COc1ccc(CC(=O)Nc2cccc(-c3nnc(-c4ccco4)o3)c2)cc1	i	i	i	i	i
COc1ccccc1N(C(=O)c1snc(C(N)=O)c1N)C(C(=O)NC1CCCC1)c1ccc(N(C)C)cc1 (stereo not given)	i	i	i	i	i
CCCN1CCC(NC(=O)CC2C(=O)NCCN2Cc2cccc(OC)c2)CC1 (stereo not given)	i	i	i	i	i
N#C/C(=C\c1ccc(O)c(O)c1)C(=O)NCCCc1ccccc1	i	i	6.7*	i	i
Cc1c(Cl)cccc1NC(=O)CC1Oc2ccccc2NC1=O (stereo not given)	i	i	i	i	i
Cc1nn(C)c(C(=O)N/N=C/c2ccccc2)c1[N+](=O)[O-]	-9.9*	i	i	i	i
O=C(/C=C/c1ccccc1)c1ccccn1	i	i	i	39*	i
Cc1ccc(N2C(=O)C3C=NNC3C2=O)cc1 (stereo not given)	i	-5*	i	i	i
COc1ccc(-n2nc(C(=O)N3CCCCC3)c(C)c(C#N)c2=O)cc1	i	-5.8*	i	i	i
SMILES	RGS4 act	MrgX1 antag	MrgX1 allo act	MrgX1 agonist	RGS4 block
COc1ccc(-c2noc3c2-c2nc(-c4ccc(C)cc4)sc2CC3)cc1	i	-4.6*	i	i	i
COc1ccc(C(=O)N2CCC3(CC2)NCCc2[nH]cnc23)cc1OC	i	i	i	i	i
N#C/C(=C/c1ccc(N2CCOCC2)o1)c1ccc(Br)cc1	i	i	i	39*	i
Clc1ccccc1Cn1nnc2c(Nc3ccccc3)ncnc21	i	i	i	i	i
N#C/C(=C(/O)CSc1ncn[nH]1)c1nc2ccccc2[nH]1	i	-6.1*	i	i	i
CC[N+]1=C(C)C(C)(C)c2cc(C)ccc21	i	-4.8*	i	i	i
O=C(O)COc1ccccc1C(Nc1cccnc1)c1cc(Cl)c2cccnc2c1O (stereo not given)	i	x	x	x	i
CS(=O)(=O)c1nc(-c2cccs2)cc(C(F)(F)F)n1	i	i	i	36*	i
O=c1[nH]c2ccccc2c(O)c1-c1cc2ccccc2oc1=O	i	i	i	i	i
COc1cccc(CNC(=O)CCC2CCCN(C(=O)C3CCOCC3)C2)c1 (stereo not given)	i	i	i	i	i
O=[N+]([O-])c1ccc(N2CCC(=NOCc3ccc(Cl)cc3)CC2)cc1	-8.2*	i	i	i	i
C=CCOc1c(Br)cc(/C=N/NC(N)=O)cc1OC	i	i	i	i	i
CC(=O)CSc1nnc(-c2ccc(S(=O)(=O)N3CCCC3)cc2)n1C	i	i	i	i	i
Cc1ccc(C(=O)C(c2ccccc2)N2Cc3ccccc3C2=N)cc1 (stereo not given)	-8.1*	i	i	i	i
O=C(CCCC1=NS(=O)(=O)c2ccccc2N1)Nc1ccccc1	i	i	i	i	i
Cc1c(N=C/C=C/c2ccccc2)c(=O)n(-c2ccccc2)n1C	-8.7*	i	i	i	i
COc1ccc(N2C(=O)CSC2c2ccc3c(c2)OCO3)cc1 (stereo not given)	-7*	i	i	i	i
Cn1c(CNC(=O)CNC(=O)Cc2ccccc2)cc(=O)n(C)c1=O	i	i	i	i	i
O=c1c2c(nc3n1CCCCC3)sc1c(O)c(Br)ccc12	i	-5.4*	i	i	i
COC(=O)c1c(N2C(=O)Nc3ccccc3N2O)sc2c1CCCC2	i	i	i	i	i
